# Test results reported in PubChem BioAssay AID488898 (Broad Institute, 2010).
# Inconclusive results are not listed. Calls of active or inactive are those of the source.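 Rule for the calls: active = fitted half-maximal caspase rise reached at or below ten times the top valid dose; inconclusive = flat fit between 30 and 70 percent, or poor fit; inactive = the rest.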
# Tested on: Bax/Bak-/- MEF caspase activation, CaspaseGlo luminescence, 3 h
# Experiment: apoptosis induction, Bax/Bak-deficient fibroblasts – cell-based, mouse embryonic fibroblasts, dry powder, counter-screen for Bcl2-A1 inhibitor project, dose response (AID 488898)
# Conditions: not given
# Outline: (§1)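 Medium: RPMI-1640 plus 10% FBS; Test system: Bax/Bak double-knockout mouse embryonic fibroblasts, counterscreen cell line; Times: 3 h at 37 °C treatment, 1 h room-temperature read; Technique: Caspase-Glo luminescent readout.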
row,SMILES,AC50
1,Cc1cc(C(=O)CCl)c(C)n1CCc1ccc(Cl)cc1,13.3 µM
2,Cc1cccc(NC(=O)/C(C#N)=C/c2cn(CC(=O)NCc3ccco3)c3ccccc23)c1,4.78 µM
3,COc1ccc(N(C(=O)CCl)C(C(=O)NCCc2ccccc2)c2cccs2)cc1Cl (centres undefined),24.9 µM

# Tested on: not listed separately
# Experiment: as above
# Conditions: Bax/Bak-/- MEF caspase activation, CaspaseGlo luminescence, 3 h; at 135 µM (top of the series)
# Outline: as §1
row,SMILES,caspase activation
1,CC(=O)N[C@H]1[C@H](O[C@H]2CC[C@@]3(C)C(CC[C@]4(C)C3CC=C3[C@@H]5CC(C)(C)CC[C@]5(C(=O)OC5OCC(O)C(O)C5O)C(O)C[C@]34C)C2(C)C)O[C@H](COC2OCC(O)C(OC3OCC(O)C(O)C3O)C2O)[C@@H](O[C@@H]2O[C@@H](C)[C@H](O)[C@@H](O)[C@H]2O[C@@H]2O[C@@H](C)[C@H](O)[C@@H](O)[C@H]2O)[C@@H]1O (some centres undefined),-0.158% (inactive)

# Same assay, conditions: Bax/Bak-/- MEF caspase activation, CaspaseGlo luminescence, 3 h; at 150 µM (top of the series)
row,SMILES,caspase activation
1,C/C1=C/C(=O)O[C@@H]2C[C@@H](CC[C@H](C)/C=C\CC1)O[C@@](O)(C1CSC(=O)N1)C2 (some centres undefined),1.16% (inactive)
2,Nc1nc(F)nc2c1ncn2[C@@H]1O[C@H](CO)[C@@H](O)[C@H]1O,-0.0553% (inactive)
3,Cc1cccc(CS(=O)(=O)c2ncc(Cl)c(C(=O)Nc3nnc(C(C)C)s3)n2)c1,-0.163% (inactive)
4,Cc1ccc(CS(=O)(=O)c2ncc(Cl)c(C(=O)Nc3nnc(C(C)C)s3)n2)cc1,-0.479% (inactive)
5,Cn1c(=NC(=O)CCl)sc2ccccc21,0.685% (inactive)
6,C=C1[C@@H](C)[C@H]2[C@H](Cc3ccccc3)NC(=O)[C@]23[C@H](OC(C)=O)/C=C/[C@](C)(O)C(=O)[C@@H](C)C/C=C/[C@H]3[C@@H]1O,0.127% (inactive)
7,C=C1[C@@H](C)[C@H]2[C@H](Cc3ccccc3)NC(=O)[C@]23OC(=O)/C=C\[C@H](O)CCC[C@@H](C)C/C=C/[C@H]3[C@@H]1O,0.116% (inactive)
8,CCc1nnc(NC(=O)c2nc(S(=O)(=O)Cc3ccccc3)ncc2Cl)s1,-0.106% (inactive)
9,COc1cc(/C=C(/C#N)c2nc3ccccc3[nH]2)ccc1OCC(=O)Nc1ccccc1C(C)C,1.27% (inactive)
10,O=C(Oc1cccc(/C=N/Nc2nc(Nc3ccccc3)nc(N3CCOCC3)n2)c1)c1ccco1,0.146% (inactive)
11,Cc1c(C=O)c(C=O)c(C)n1Cc1ccccc1,1.17% (inactive)
12,O=C(CCl)N=c1sccn1Cc1ccccc1Cl,0.854% (inactive)
13,CCSc1nnc(NC(=O)c2nc(S(=O)(=O)Cc3ccc(F)cc3)ncc2Cl)s1,-0.717% (inactive)
14,COc1cccc(C(=O)C(C#N)=C(SC)SC)c1,0.208% (inactive)
15,CCOC(=O)CSC1=N/C(=C/c2ccc(-n3cncn3)cc2)C(=O)N1C(C)=O,-0.0192% (inactive)
16,CC(C)(C)n1nc(-c2ccc(Cl)cc2)c2c(N)ncnc21,2.79% (inactive)
17,CC(=O)OC(C)(C)/C=C/C(=O)[C@](C)(O)C1[C@H](O)C[C@@]2(C)C3CC=C4C(C[C@H](O)C(=O)C4(C)C)[C@]3(C)C(=O)C[C@]12C (some centres undefined),0.556% (inactive)
18,Cc1ccc(Sc2c([N+](=O)[O-])c(=O)n(C)c3ccccc23)cc1,1% (inactive)
19,Cc1c(CCOC(=O)c2ccc(N3CCOCC3)c([N+](=O)[O-])c2)sc[n+]1CC#N,0.688% (inactive)
20,CCc1cc2c(=O)c(-c3cnn(-c4ccccc4)c3)c(C)oc2cc1OCC(=O)Nc1cccc(C)c1,0.45% (inactive)
